# Data reported in the M2OR odorant receptor database.
# Changes are numbered by the printed parent chain.
# Columns and labels:
# Conditions in all cases: stereoisomer not certain
# OR7G2 = system: T1, OR7G2
# T1 sequence (whole entry): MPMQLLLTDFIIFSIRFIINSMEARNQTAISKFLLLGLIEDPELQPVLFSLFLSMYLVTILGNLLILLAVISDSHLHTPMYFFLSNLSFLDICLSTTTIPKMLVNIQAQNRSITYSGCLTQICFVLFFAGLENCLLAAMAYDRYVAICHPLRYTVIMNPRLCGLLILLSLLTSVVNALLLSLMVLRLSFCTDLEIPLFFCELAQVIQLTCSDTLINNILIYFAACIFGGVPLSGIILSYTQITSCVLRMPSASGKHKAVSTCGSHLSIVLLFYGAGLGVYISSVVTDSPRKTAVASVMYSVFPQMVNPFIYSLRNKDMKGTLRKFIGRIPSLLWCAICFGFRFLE
# Summary of the method: (§1)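 Assay methods differ from source to source, frequently being transient luciferase assays in mammalian cell lines. For each receptor–molecule pair, the label responsive (active) applies when the original authors judged the measured signal statistically different from baseline, and non-responsive (inactive) applies otherwise.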
# OR7G3 (Homo sapiens) = target: T2, OR7G3 (Homo sapiens) (UniProt Q8NG95)
# T2 sequence (whole entry): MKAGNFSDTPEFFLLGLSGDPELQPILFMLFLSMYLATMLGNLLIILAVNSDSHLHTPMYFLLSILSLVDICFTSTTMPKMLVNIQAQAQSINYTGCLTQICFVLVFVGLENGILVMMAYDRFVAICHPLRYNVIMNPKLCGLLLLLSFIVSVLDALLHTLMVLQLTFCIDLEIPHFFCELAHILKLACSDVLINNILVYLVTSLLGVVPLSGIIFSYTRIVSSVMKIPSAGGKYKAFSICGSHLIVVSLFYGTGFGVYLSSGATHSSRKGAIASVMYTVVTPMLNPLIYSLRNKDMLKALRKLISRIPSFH
# Summary of the method: as §1
# OR7G3 M29V = system: T3, OR7G3 M29V
# T3 sequence (whole entry): T2 sequence (whole entry) with M29V
# Summary of the method: as §1
# OR8A1 (Homo sapiens) = target: T4, OR8A1 (Homo sapiens) (UniProt Q8NGG7)
# T4 sequence (whole entry): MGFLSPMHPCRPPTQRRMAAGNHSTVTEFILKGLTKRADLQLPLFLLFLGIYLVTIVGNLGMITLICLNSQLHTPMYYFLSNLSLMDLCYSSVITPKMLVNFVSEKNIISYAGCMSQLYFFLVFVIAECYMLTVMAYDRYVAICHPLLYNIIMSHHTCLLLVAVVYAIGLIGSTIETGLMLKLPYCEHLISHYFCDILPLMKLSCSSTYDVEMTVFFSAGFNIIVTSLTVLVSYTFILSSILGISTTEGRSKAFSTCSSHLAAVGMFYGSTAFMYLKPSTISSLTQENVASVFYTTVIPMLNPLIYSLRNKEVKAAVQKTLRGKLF
# Summary of the method: as §1
# OR8B12 (Homo sapiens) = target: T5, OR8B12 (Homo sapiens) (UniProt Q8NGG6)
# T5 sequence (whole entry): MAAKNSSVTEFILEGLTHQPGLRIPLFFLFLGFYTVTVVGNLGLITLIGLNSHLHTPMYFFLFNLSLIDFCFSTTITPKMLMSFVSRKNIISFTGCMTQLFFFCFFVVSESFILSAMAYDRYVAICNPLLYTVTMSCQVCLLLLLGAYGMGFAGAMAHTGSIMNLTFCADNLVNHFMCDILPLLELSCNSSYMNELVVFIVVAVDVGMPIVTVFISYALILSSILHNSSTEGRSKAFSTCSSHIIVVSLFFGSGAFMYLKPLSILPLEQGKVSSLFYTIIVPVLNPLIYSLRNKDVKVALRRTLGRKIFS
# Summary of the method: as §1
# OR8B2 (Homo sapiens) = target: T6, OR8B2 (Homo sapiens) (UniProt Q96RD0)
# T6 sequence (whole entry): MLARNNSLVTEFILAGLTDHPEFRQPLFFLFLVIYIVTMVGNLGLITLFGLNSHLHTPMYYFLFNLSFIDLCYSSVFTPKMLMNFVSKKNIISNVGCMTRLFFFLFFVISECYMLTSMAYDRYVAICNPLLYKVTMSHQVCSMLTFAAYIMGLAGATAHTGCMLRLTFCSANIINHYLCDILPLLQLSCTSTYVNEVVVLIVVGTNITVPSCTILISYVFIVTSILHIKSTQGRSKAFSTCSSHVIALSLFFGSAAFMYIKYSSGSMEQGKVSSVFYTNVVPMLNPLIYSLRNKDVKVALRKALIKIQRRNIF
# Summary of the method: as §1
# OR8B2 L164F = system: T7, OR8B2 L164F
# T7 sequence (whole entry): T6 sequence (whole entry) with L164F
# Summary of the method: as §1
# OR8B2 S273F = system: T8, OR8B2 S273F
# T8 sequence (whole entry): T6 sequence (whole entry) with S273F
# Summary of the method: as §1
# OR8B3 (Homo sapiens) = target: T9, OR8B3 (Homo sapiens) (UniProt Q8NGG8)
# T9 sequence (whole entry): T6 sequence (whole entry) with R24Q, I34V, T47I, N94Y, R100Q, T205I, T208M
# Summary of the method: as §1
# OR7G2 (Homo sapiens) = target: T10, OR7G2 (Homo sapiens) (UniProt Q8NG99)
# T10 sequence (whole entry): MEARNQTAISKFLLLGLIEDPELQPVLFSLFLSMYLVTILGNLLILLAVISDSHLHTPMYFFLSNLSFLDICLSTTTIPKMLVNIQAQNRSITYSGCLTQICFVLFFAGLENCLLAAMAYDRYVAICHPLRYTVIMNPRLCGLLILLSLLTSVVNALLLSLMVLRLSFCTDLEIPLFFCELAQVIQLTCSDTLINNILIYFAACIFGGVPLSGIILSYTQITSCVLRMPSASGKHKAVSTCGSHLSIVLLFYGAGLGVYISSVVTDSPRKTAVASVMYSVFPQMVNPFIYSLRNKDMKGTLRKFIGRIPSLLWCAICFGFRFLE
# Summary of the method: as §1
SMILES,odorant receptor agonist call (OR7G2),odorant receptor agonist call (OR7G3 (Homo sapiens)),odorant receptor agonist call (OR7G3 M29V),odorant receptor agonist call (OR8A1 (Homo sapiens)),odorant receptor agonist call (OR8B12 (Homo sapiens)),odorant receptor agonist call (OR8B2 (Homo sapiens)),odorant receptor agonist call (OR8B2 L164F),odorant receptor agonist call (OR8B2 S273F),odorant receptor agonist call (OR8B3 (Homo sapiens)),odorant receptor agonist call (OR7G2 (Homo sapiens))
CCC1OC(=O)C(O)=C1C (stereo unspecified),inactive,inactive,inactive,inactive,inactive,inactive,inactive,inactive,inactive,
CC(=O)c1c(C)c([N+](=O)[O-])c(C(C)(C)C)c([N+](=O)[O-])c1C,,inactive,,inactive,inactive,inactive,,,inactive,inactive
CC1CCCCCCCCCCCCC(=O)C1 (stereo unspecified),,inactive,,inactive,inactive,inactive,,,inactive,inactive
CCC(S)C(C)CO (stereo unspecified),,inactive,,inactive,inactive,inactive,,,inactive,inactive
Cc1cnc(C)c(C)n1,inactive,inactive,inactive,inactive,inactive,inactive,inactive,inactive,inactive,
CC(CO)CS (stereo unspecified),,inactive,,inactive,inactive,inactive,,,inactive,inactive
CCCCCCC=CCCC=O,,inactive,inactive,inactive,inactive,inactive,inactive,inactive,inactive,inactive
CC1=C(O)C(=O)OC1C (stereo unspecified),inactive,inactive,inactive,inactive,inactive,inactive,inactive,inactive,inactive,
CC1=NC(C)C(C)S1 (stereo unspecified),inactive,inactive,inactive,inactive,inactive,inactive,inactive,inactive,inactive,
O=c1ccc2ccccc2o1,,,,,,inactive,,,,
CCCCCC(S)C(C)CO (stereo unspecified),,inactive,,inactive,inactive,inactive,,,inactive,inactive
CC1=C(O)C(=O)C(C)O1 (stereo unspecified),inactive,inactive,inactive,inactive,inactive,inactive,inactive,inactive,inactive,
CCCCCC(=O)C(C)C(C)=O (stereo unspecified),,inactive,,inactive,inactive,inactive,,,inactive,inactive
CCC1OC(C)=C(O)C1=O (stereo unspecified),inactive,inactive,inactive,inactive,inactive,inactive,inactive,inactive,inactive,
CCCCC(S)C(C)CO (stereo unspecified),,inactive,,inactive,inactive,inactive,,,inactive,inactive
CCCC(S)CCOC(C)=O (stereo unspecified),inactive,inactive,inactive,inactive,inactive,inactive,inactive,inactive,inactive,
O=C1CCOc2ccccc21,,,,,,active,,,,
